Columns and labels:
[1] = target: T1, 5-hydroxytryptamine receptor 1A (Homo sapiens, UniProt P08908); assay: Displacement of [3H]-8-OH-DPAT from human 5-HT1A receptor expressed in HEK293 cells after 1 hr; type: cell-based
T1 sequence (P08908 whole entry): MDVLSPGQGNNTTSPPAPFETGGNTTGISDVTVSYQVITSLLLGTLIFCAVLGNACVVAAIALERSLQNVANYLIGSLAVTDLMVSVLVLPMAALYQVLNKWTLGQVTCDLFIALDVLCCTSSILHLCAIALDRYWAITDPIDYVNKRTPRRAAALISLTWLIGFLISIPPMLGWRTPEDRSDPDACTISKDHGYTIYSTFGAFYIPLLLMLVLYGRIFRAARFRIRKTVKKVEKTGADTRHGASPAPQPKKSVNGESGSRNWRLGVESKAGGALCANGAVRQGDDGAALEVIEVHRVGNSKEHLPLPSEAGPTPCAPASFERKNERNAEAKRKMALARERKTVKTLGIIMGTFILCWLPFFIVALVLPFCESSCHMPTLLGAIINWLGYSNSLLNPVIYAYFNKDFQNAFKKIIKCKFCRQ
How it was run: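 Membranes from stably transfected HEK293 cells (human 5-HT1A), homogenized in 50 mM Tris–HCl, 0.1 mM EDTA, 4 mM MgCl2, 10 µM pargyline, 0.1% ascorbate; incubated 1 h at room temperature, then rapid filtration and radioactivity counting. Nonspecific binding with 10 µM 5-HT.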

[2] = target: 5-hydroxytryptamine receptor 6 (Homo sapiens, UniProt P50406); assay: Displacement of [3H]-LSD from human 5-HT6 receptor expressed in HEK293 cells after 1 hr; type: cell-based
D(2) dopamine receptor = D(2) dopamine receptor (Homo sapiens, UniProt P14416); assay: Binding affinity to human dopamine D2L receptor expressed in HEK293 cells after 1 hr; type: cell-based
[3] = target: 5-hydroxytryptamine receptor 7 (Homo sapiens, UniProt P34969); assay: Displacement of [3H]-5-CT from human 5-HT7b receptor expressed in HEK293 cells after 1 hr; type: cell-based
Homo sapiens = species on record: Homo sapiens; assay: Selectivity ratio of Ki for human 5-HT1A receptor to Ki for human 5-HT7b receptor

Chain of D(2) dopamine receptor (P14416 whole entry): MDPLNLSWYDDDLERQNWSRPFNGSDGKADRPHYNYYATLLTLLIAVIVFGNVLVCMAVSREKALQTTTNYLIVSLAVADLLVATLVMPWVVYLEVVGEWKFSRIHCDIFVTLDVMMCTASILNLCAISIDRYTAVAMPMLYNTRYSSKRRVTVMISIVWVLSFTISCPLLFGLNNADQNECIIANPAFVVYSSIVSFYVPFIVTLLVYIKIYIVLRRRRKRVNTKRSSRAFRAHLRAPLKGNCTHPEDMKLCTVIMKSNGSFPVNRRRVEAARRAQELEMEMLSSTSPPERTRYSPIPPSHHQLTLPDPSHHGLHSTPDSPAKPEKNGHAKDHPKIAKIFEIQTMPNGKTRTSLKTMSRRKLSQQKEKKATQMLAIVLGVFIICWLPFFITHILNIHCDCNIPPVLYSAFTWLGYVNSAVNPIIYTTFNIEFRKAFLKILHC
Chain of 5-hydroxytryptamine receptor 7 (P34969 whole entry): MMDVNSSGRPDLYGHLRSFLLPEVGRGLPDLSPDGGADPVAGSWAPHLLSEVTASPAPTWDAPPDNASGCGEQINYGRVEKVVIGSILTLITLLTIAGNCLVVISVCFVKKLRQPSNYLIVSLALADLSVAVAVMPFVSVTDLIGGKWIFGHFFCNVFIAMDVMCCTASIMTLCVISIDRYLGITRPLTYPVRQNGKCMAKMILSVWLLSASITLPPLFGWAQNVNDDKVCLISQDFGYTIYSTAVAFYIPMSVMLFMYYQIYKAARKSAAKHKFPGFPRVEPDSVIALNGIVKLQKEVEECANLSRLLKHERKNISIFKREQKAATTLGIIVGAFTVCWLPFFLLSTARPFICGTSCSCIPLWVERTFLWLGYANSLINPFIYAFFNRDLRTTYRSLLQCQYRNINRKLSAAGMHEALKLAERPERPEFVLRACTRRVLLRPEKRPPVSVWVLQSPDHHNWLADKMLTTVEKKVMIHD
Chain of 5-hydroxytryptamine receptor 6 (P50406 whole entry): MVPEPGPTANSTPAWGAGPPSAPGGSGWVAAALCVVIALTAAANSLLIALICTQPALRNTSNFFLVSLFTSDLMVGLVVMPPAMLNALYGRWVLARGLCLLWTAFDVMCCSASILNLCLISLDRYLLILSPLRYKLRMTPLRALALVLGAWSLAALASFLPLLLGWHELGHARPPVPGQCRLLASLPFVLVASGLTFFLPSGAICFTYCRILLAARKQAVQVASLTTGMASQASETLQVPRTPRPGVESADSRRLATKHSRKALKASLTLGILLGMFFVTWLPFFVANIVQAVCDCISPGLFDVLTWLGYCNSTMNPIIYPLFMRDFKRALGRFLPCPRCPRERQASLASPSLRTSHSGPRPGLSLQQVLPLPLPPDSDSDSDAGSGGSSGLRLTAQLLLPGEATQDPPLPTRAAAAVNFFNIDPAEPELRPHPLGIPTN

SMILES	Ki [1]	Ki [2]	Ki (D(2) dopamine receptor)	Ki [3]	Ratio Ki (Homo sapiens)
CC(C)c1ccccc1OCCN1CC[C@H](NS(=O)(=O)c2ccc(Cl)s2)C1	89 nM	537 nM	25 nM	–	–
O=S(=O)(N[C@H]1CCN(CCOc2ccccc2-c2ccccc2)C1)c1ccc(F)cc1	32 nM	271 nM	10 nM	10 nM	3
CC(C)c1ccccc1OCCN1CCC(CNC(=O)c2cccs2)CC1	–	–	–	407 nM	–
CSc1ccccc1OCCN1CCC(NS(=O)(=O)c2cccc(Cl)c2)C1 (stereo not given)	5 nM	185 nM	36 nM	15 nM	< 1
CCOc1ccccc1C(=O)NC1CCN(CCOc2ccccc2C(C)C)CC1	–	–	–	311 nM	–
CSc1ccccc1OCCN1CCC(NS(=O)(=O)c2ccc(Cl)s2)CC1	–	–	–	17 nM	–
O=C(NC1CCN(CCOc2cccc(-c3ccccc3)c2)C1)c1cccc(F)c1 (stereo not given)	–	–	–	709 nM	–
O=C(NC1CCN(CCSc2ccccc2-c2ccccc2)CC1)c1ccc2ccccc2n1	–	–	–	865 nM	–
O=C(NC1CCN(CCOc2cccc(Cl)c2Cl)C1)c1ccc2c(c1)OCCO2 (stereo not given)	–	–	–	161 nM	–
O=S(=O)(NC1CCN(CCOc2cccc(Cl)c2Cl)C1)c1ccc(Cl)s1 (stereo not given)	28 nM	91 nM	67 nM	–	–
O=S(=O)(NC1CCN(CCOc2cccc3c2CCCC3)C1)c1cccs1 (stereo not given)	13 nM	102 nM	72 nM	27 nM	< 1
Cc1ccccc1C(=O)NC1CCN(CCSc2cccc(Cl)c2Cl)C1 (stereo not given)	–	–	–	427 nM	–
O=S(=O)(NC1CCN(CCOc2ccccc2)C1)c1ccc(Cl)s1 (stereo not given)	65 nM	957 nM	318 nM	–	–
O=S(=O)(N[C@@H]1CCN(CCOc2ccccc2-c2ccccc2)C1)c1ccc(Cl)s1	75 nM	202 nM	39 nM	–	–
CC(C)c1ccccc1OCCN1CC[C@@H](NS(=O)(=O)c2ccc(Cl)s2)C1	49 nM	200 nM	20 nM	–	–
Cc1ccccc1C(=O)NC1CCN(CCSc2cccc(Cl)c2Cl)CC1	–	–	–	815 nM	–
CC(C)c1ccccc1OCCN1CCC(CNS(=O)(=O)c2cccc(Cl)c2)CC1	104 nM	177 nM	66 nM	46 nM	2

SMILES	Ki [1]	Ki [2]	Ki (D(2) dopamine receptor)	Ki [3]	Ratio Ki (Homo sapiens)
CCOc1ccccc1C(=O)NCC1CCN(CCOc2ccccc2SC)CC1	–	–	–	1190 nM	–
O=S(=O)(NC1CCN(CCOc2ccccc2-c2ccccc2)CC1)c1ccc(Cl)s1	–	–	–	12 nM	–
O=S(=O)(NCC1CCN(CCOc2ccccc2-c2ccccc2)CC1)c1ccc(F)cc1	290 nM	315 nM	46 nM	13 nM	22
O=S(=O)(N[C@@H]1CCN(CCOc2ccccc2-c2ccccc2)C1)c1ccc(F)cc1	22 nM	102 nM	16 nM	2 nM	11
CCOc1ccccc1C(=O)NC1CCN(CCOc2cccc(F)c2)CC1	456 nM	3780 nM	76 nM	2380 nM	< 1
O=S(=O)(NC1CCN(CCOc2cc(Cl)ccc2Cl)C1)c1ccc(Cl)s1 (stereo not given)	717 nM	225 nM	78 nM	–	–
O=C(NC1CCN(CCOc2ccccc2-c2ccccc2)C1)c1ccc2ccccc2n1 (stereo not given)	45 nM	1340 nM	24 nM	41 nM	1
O=C(NC1CCN(CCOc2ccccc2-c2ccccc2)CC1)c1cccs1	–	–	–	276 nM	–
O=S(=O)(NC1CCN(CCOc2ccccc2-c2ccccc2)C1)c1ccc(F)cc1 (stereo not given)	–	–	–	5 nM	–
O=S(=O)(c1ccc2cc[nH]c2c1)N1CCC[C@@H]1CCN1CCC(Oc2ccc(Cl)cc2)CC1	250 nM	–	–	3.2 nM	–
CCOc1ccccc1C(=O)NC1CCN(CCOc2ccccc2C(C)C)C1 (stereo not given)	–	–	–	204 nM	–
O=S(=O)(N[C@H]1CCN(CCOc2ccccc2-c2ccccc2)C1)c1ccc(Cl)s1	147 nM	551 nM	8 nM	–	–
O=S(=O)(NC1CCN(CCOc2cccc(F)c2)C1)c1cccs1 (stereo not given)	270 nM	1780 nM	729 nM	1440 nM	< 1
O=S(=O)(NC1CCN(CCOc2ccccc2-c2ccccc2)C1)c1ccc(F)c(F)c1 (stereo not given)	92 nM	327 nM	24 nM	7 nM	13
Cc1ccccc1C(=O)NCC1CCN(CCOc2ccccc2C(C)(C)C)CC1	–	–	–	1500 nM	–
O=C(NC1CCN(CCSc2cccc(Cl)c2Cl)C1)c1ccc2ccccc2n1 (stereo not given)	–	–	–	1110 nM	–

The next lines start with the values.

Ki [1]	Ki [2]	Ki (D(2) dopamine receptor)	Ki [3]	Ratio Ki (Homo sapiens)	SMILES
81 nM	515 nM	18 nM	9 nM	9	O=S(=O)(NC1CCN(CCOc2ccccc2-c2ccccc2)C1)c1cc(F)ccc1F (stereo not given)
22 nM	96 nM	72 nM	16 nM	1	O=S(=O)(NC1CCN(CCOc2cccc3c2CCCC3)C1)c1ccc(F)cc1 (stereo not given)
141 nM	313 nM	50 nM	60 nM	2	CC(C)c1ccccc1OCCN1CCC(CNS(=O)(=O)c2ccc(F)cc2)CC1
–	–	–	391 nM	–	O=C(NC1CCN(CCOc2ccccc2-c2ccccc2)CC1)c1cccc(F)c1
–	–	–	1670 nM	–	CC(C)(C)c1ccccc1OCCN1CCC(NC(=O)c2cccc(F)c2)CC1
–	–	–	415 nM	–	O=C(NCC1CCN(CCOc2cc(Cl)ccc2Cl)CC1)c1cccc(F)c1
48 nM	1800 nM	15 nM	21 nM	2	O=C(NC1CCN(CCOc2ccccc2-c2ccccc2)C1)c1cccc(F)c1F (stereo not given)
10 nM	357 nM	41 nM	11 nM	1	CSc1ccccc1OCCN1CCC(NS(=O)(=O)c2ccc(F)cc2)C1 (stereo not given)
–	–	–	1100 nM	–	CCOc1ccccc1C(=O)NC1CCN(CCOc2cccc(-c3ccccc3)c2)C1 (stereo not given)
9 nM	248 nM	11 nM	9 nM	1	O=S(=O)(NC1CCN(CCOc2ccccc2)C1)c1ccc(F)cc1 (stereo not given)
–	–	–	2220 nM	–	O=C(NC1CCN(CCOc2cccc3c2CCCC3)C1)c1cccc(F)c1 (stereo not given)
–	–	–	3370 nM	–	CCOc1ccccc1C(=O)NC1CCN(CCOc2cccc(NC(C)=O)c2)C1 (stereo not given)
–	–	–	1140 nM	–	CSc1ccccc1OCCN1CCC(NC(=O)c2cccs2)CC1
–	–	–	27 nM	–	COc1ccc(OC)c(S(=O)(=O)NCC2CCN(CCOc3ccccc3C(C)C)CC2)c1
230 nM	951 nM	523 nM	293 nM	< 1	O=S(=O)(NC1CCN(CCOc2cccc(F)c2)C1)c1ccc(F)c(F)c1 (stereo not given)
23 nM	504 nM	10 nM	10 nM	2	CC(C)c1ccccc1OCCN1CCC(NS(=O)(=O)c2cccc3cccnc23)C1 (stereo not given)

Ki [1]	Ki [2]	Ki (D(2) dopamine receptor)	Ki [3]	Ratio Ki (Homo sapiens)	SMILES
30 nM	1760 nM	79 nM	178 nM	< 1	CC(C)c1ccccc1OCCN1CCC(NC(=O)c2ccc3ccccc3n2)C1 (stereo not given)
436 nM	240 nM	51 nM	0.3 nM	1450	CC(C)c1ccccc1OCCN1CCC(NS(=O)(=O)c2ccc(F)cc2)CC1
10 nM	156 nM	60 nM	16 nM	< 1	O=S(=O)(NC1CCN(CCOc2cccc3c2CCCC3)C1)c1cc(F)ccc1F (stereo not given)
237 nM	862 nM	84 nM	155 nM	2	O=S(=O)(NC1CCN(CCOc2ccccc2)CC1)c1cccs1
841 nM	2760 nM	1060 nM	2220 nM	< 1	O=S(=O)(NCC1CCN(CCOc2cccc(F)c2)CC1)c1cccs1
–	–	–	85 nM	–	CCOc1ccccc1C(=O)NC1CCN(CCOc2ccccc2-c2ccccc2)C1 (stereo not given)
–	–	–	59 nM	–	Cc1ccccc1C(=O)NC1CCN(CCOc2ccccc2-c2ccccc2)C1 (stereo not given)
18 nM	147 nM	50 nM	78 nM	< 1	CSc1ccccc1OCCN1CCC(CNS(=O)(=O)c2cccc(Cl)c2)CC1
–	–	–	97 nM	–	O=S(=O)(NC1CCN(CCOc2cc(Cl)ccc2Cl)C1)c1ccc(F)c(F)c1 (stereo not given)
–	–	–	329 nM	–	CCOc1ccccc1C(=O)NC1CCN(CCSc2ccccc2-c2ccccc2)CC1
283 nM	831 nM	560 nM	2190 nM	< 1	O=S(=O)(NCC1CCN(CCOc2cccc(F)c2)CC1)c1cccc(Cl)c1
–	–	–	334 nM	–	O=C(NCC1CCN(CCOc2ccccc2-c2ccccc2)CC1)c1ccc2ccccc2n1
–	–	–	873 nM	–	O=C(NC1CCN(CCOc2cc(Cl)ccc2Cl)CC1)c1ccc2ccccc2n1
–	–	–	409 nM	–	Cc1ccccc1C(=O)NCC1CCN(CCOc2cccc3c2CCCC3)CC1
–	–	–	2670 nM	–	Cc1ccccc1C(=O)NCC1CCN(CCOc2cccc(-c3ccccc3)c2)CC1
–	–	–	93 nM	–	O=S(=O)(NC1CCN(CCSc2ccccc2-c2ccccc2)CC1)c1ccc(F)c(F)c1

Reference: ChEMBL document CHEMBL2157986, “The multiobjective based design, synthesis and evaluation of the arylsulfonamide/amide derivatives of aryloxyethyl- and arylthioethyl- piperidines and pyrrolidines as a novel class of potent 5-HT₇ receptor antagonists” (Eur J Med Chem, 2012)
